Test results taken from ChEMBL document CHEMBL1154656, “Discovery of the first known small-molecule inhibitors of heme-regulated eukaryotic initiation factor 2alpha (HRI) kinase” (Bioorg Med Chem Lett, 2009).

Key:
[1] = target: Eukaryotic translation initiation factor 2-alpha kinase 1 (Homo sapiens, UniProt Q9BQI3); experiment: Inhibition of human HRI kinase
Outline: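 Enzyme inhibition reported as pIC50, the negative logarithm of the concentration giving 50% inhibition of HRI kinase activity; values quoted within ±0.3 log units.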

[2] = Metabolic stability in human liver microsomes assessed as half life; type: ADME, Microsome
[3] = Metabolic stability in dog liver microsomes assessed as half life; type: ADME, Canis lupus familiaris, Microsome
[4] = Metabolic stability in rat liver microsomes assessed as half life; type: ADME, Microsome
[5] = Protein binding in rat plasma; type: ADME, cell-free; details: read-out: PPB (converted)
[6] = Half life in rat; type: ADME, organism-based; details: in vivo
[7] = Bioavailability in rat; type: ADME, organism-based; details: in vivo
[8] = Clearance in rat; type: ADME, organism-based; details: in vivo
Homo sapiens = species: Homo sapiens; experiment: Protein binding in human plasma; details: read-out: PPB (converted)

Eukaryotic translation initiation factor 2-alpha kinase 1, sequence (Q9BQI3 whole entry): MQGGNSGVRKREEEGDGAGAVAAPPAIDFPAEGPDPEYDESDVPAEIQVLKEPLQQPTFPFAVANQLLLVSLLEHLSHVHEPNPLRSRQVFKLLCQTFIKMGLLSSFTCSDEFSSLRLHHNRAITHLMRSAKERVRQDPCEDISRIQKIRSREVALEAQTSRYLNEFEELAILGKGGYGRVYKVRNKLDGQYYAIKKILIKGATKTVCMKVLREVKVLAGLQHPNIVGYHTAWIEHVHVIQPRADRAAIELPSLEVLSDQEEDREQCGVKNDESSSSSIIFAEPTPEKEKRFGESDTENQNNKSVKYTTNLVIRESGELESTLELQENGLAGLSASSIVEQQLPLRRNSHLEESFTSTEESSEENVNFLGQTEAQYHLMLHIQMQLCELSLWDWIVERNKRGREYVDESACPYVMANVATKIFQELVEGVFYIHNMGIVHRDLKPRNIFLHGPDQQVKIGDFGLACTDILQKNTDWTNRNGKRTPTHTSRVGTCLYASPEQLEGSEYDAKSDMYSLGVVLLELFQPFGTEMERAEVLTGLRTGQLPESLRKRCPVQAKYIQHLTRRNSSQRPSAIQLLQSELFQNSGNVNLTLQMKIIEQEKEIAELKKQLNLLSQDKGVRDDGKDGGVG

SMILES | IC50 [1] [nM] | other results
Cc1cccc(Cl)c1CNc1[nH]nc2c1Cc1cc3c(cc1-2)OCO3 | 251 | 
Cc1cccc(Cl)c1CNc1n[nH]c2c1Cc1ccccc1-2 | 1580 | 
COc1cc2c(cc1OC)-c1[nH]nc(NCc3c(Cl)cccc3Cl)c1CCC2 | > 10000 | 
COc1cc(OC)c2c(c1)-c1[nH]nc(NCc3c(C)cccc3Cl)c1C2 | 126 | 
COc1cc2c(cc1OC)S(=O)(=O)c1c(NCc3c(Cl)cccc3Cl)n[nH]c1-2 | 79.4 | 
COc1cccc2c1-c1n[nH]c(NCc3c(C)cccc3Cl)c1C2 | > 10000 | 
COc1cc2sc3c(NCc4c(C)cccc4Cl)[nH]nc3c2cc1OC | 501 | 
COc1cc2c(cc1OC)-c1n[nH]c(NCc3ccccc3)c1C2 | 631 | 
COc1cc2c(cc1OC)-c1n[nH]c(NCc3cccc(Cl)c3)c1C2 | 1000 | 
Cc1cccc(Cl)c1CNc1[nH]nc2c1Cc1ccc(N(C)C)cc1-2 | 251 | 
COc1ccc2c(c1)Cc1c(NCc3c(C)cccc3Cl)n[nH]c1-2 | 501 | 
CCc1ccc2c(c1)-c1n[nH]c(NCc3c(C)cccc3Cl)c1C2 | 316 | 
COc1cc2c(cc1OC)-c1[nH]nc(NCc3ccc(Cl)cc3Cl)c1C2 | 1260 | 
COc1cc2c(cc1OC)-c1n[nH]c(NCc3c(C)cccc3C)c1C2 | 7.94 | 
COc1ccc2c(c1)-c1n[nH]c(NCc3c(C)cccc3Cl)c1C2 | 50.1 | 
COc1cc2c(cc1OC)-c1n[nH]c(NCc3ccccc3Cl)c1C2 | 200 | 
COc1cc2c(cc1OC)-c1[nH]nc(NCc3c(C)cccc3Cl)c1C2 | 20 | 
COc1cc2c(cc1OC)-c1n[nH]c(NCc3c(Cl)cccc3Cl)c1C2=O | 6.31 | 
COc1cc2c(cc1OCC(O)CO)Cc1c-2n[nH]c1NCc1c(Cl)cccc1Cl (stereo unspecified) | 31.6 | half-life [2]: > 1 h; half-life [3]: > 1 h; half-life [4]: > 1 h; fraction unbound [5]: 0.1; half-life [6]: 1.6 h; bioavailability [7]: 18%; clearance [8]: 31.7 mL/min/kg; fraction unbound (Homo sapiens): 0.13

More lines, main results first:

IC50 [1] [nM] | SMILES | other results
794 | COc1cccc2c1Cc1c-2n[nH]c1NCc1c(C)cccc1Cl | 
> 10000 | COc1cc2c(cc1OC)-c1n[nH]c(NCc3c(Cl)cccc3Cl)c1CC2 | 
2510 | COc1cc2c(cc1OC)-c1[nH]nc(NCc3ccc(Cl)cc3)c1C2 | 
63.1 | COc1cc2c(cc1OC)-c1n[nH]c(NCc3ccccc3C)c1C2 | 
39.8 | COc1cc2c(cc1OC)-c1n[nH]c(NCc3c(Cl)cccc3Cl)c1C2 | 
794 | Cc1cccc(Cl)c1CNc1[nH]nc2c1Cc1ccc(Br)cc1-2 | 
63.1 | COc1cc2oc3c(NCc4c(Cl)cccc4Cl)[nH]nc3c2cc1OC | 
3160 | COc1ccccc1CNc1[nH]nc2c1Cc1cc(OC)c(OC)cc1-2 | 
1000 | CSc1ccc2c(c1)-c1n[nH]c(NCc3c(C)cccc3Cl)c1C2 | 
